Compound activity from PubChem.
CHO parental Ca = counter-screen for OX1R antagonists: effect in parental CHO cells. inhibition, % at 5.6 µM. parental CHO-K1, ATP-induced calcium, Fluo-8 fluorescence. hit rate 0.63% among 330,000;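 active = inhibition above that plate's mean sample inhibition plus 3 SD, cut at about 26% in these data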
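Test system: untransfected parental CHO cell line; also added: ATP stimulus; dosing: 5.6 µM, single dose; signal: calcium-sensitive Fluo-8 fluorescence; measure: percent inhibition of ATP-evoked calcium rise, normalized to controls; benchmarks: low control ATP plus DMSO, high control DMSO only; replication: one well per compound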
OXTR agonist = agonists of human oxytocin receptor; hit rate 0.32% among 320,000; CHO-OTR cells, Fluo-8 calcium fluorescence; normalized: DMSO 0%, oxytocin 100%; AID 2435; activation, % at 3 µM;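 active = activation above the mean of all tested compounds plus 3 SD, cutoff set per screening run, cut at about 20% in these data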;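 note: peak over basal fluorescence ratio from a 100 s FLIPR kinetic read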
OXTR potentiator = human OXTR potentiation; P30559; CHO-OTR cells, Fluo-8 calcium fluorescence, potentiator mode; 0% = oxytocin EC15, 100% = EC100; activation, % at 3 µM; hit rate 0.061% among 320,000; AID 2445;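 active = activation above that plate's cutoff, the mean activation of tested compounds plus 3 SD, cut at about 6.6% in these data, passing the limit was not always enough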
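Material: CHO-OTR cells, human receptor; compound dosing: single dose, 3.0 µM nominal final compound concentration; schedule: 6 min compound pre-incubation at room temperature, 100 s kinetic read; measured by: kinetic Fluo-8 calcium fluorescence; read-out basis: % activation vs EC15 and EC100 oxytocin; controls: EC15 oxytocin alone as 0%, 75 nM oxytocin as 100%; replicates: singlicate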
OX1R antag-1 = antagonists of human orexin 1 receptor (OX1R); O43613; OX1R-expressing cells, FRET antagonist read-out; inhibition, % at 6.6 µM; hit rate 1.8% among 330,000; AID 485270; in the data active = inhibition mostly above about 38%, no sharp cut-off; inactive = mostly below about 40%
V1R ag counter = activates human V1a receptor in oxytocin agonist counter-screen | CHO-V1R cells, Fluo-8 calcium fluorescence, agonist mode; 0% DMSO, 100% 3 nM vasopressin | activation, % at 3 µM | hit rate 0.25% among 320,000;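 active = activation above the mean activation of all tested compounds plus 3 SD, per screening run, cut at about 20% in these data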;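 note: signal is peak over basal fluorescence ratio across a 100 second FLIPR read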
Target sequence (P37288 whole entry, looked up): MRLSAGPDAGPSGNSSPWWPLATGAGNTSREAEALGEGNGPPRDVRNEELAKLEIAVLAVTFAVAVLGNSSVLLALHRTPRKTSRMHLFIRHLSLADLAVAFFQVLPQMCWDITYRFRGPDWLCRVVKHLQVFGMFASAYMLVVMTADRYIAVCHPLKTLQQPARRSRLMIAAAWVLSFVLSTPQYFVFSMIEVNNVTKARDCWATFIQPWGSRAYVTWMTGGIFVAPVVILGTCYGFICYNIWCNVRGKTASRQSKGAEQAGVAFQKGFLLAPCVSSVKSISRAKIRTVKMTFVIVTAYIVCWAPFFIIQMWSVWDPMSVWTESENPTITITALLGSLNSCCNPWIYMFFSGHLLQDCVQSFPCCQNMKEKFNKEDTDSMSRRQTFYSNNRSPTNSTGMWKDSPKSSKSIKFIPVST
OX1R antag-2 = antagonists of human orexin 1 receptor; inhibition, % at 5 µM; hit rate 0.43% among 330,000; AID 434989; CHO/OX1R cells, Fluo-8 calcium fluorescence, orexin A; O43613;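 active = inhibition above its plate's threshold, mean inhibition of all tested compounds on the plate plus 3 SD, cut at about 37% in these data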
Hits are given with their value; - = inactive; . = no result shown. The list is not random: actives were taken first. Their share in the collection is about 2.7%.

SMILES	CHO parental Ca	OXTR agonist	OXTR potentiator	OX1R antag-1	V1R ag counter	OX1R antag-2
NC1=C(Br)C(=O)c2ccccc2C1=O	-	-	-	72	-	-
NC(=O)C1CCN(C2=C(Cl)C(=O)c3ccccc3C2=O)CC1	-	-	-	61.8	-	-
Cc1ccccc1N1CCN(S(=O)(=O)Cc2ccccc2)CC1	-	-	-	-	-	-
CCOC(=O)c1c(NC(=O)CSc2nnc(-c3c[nH]c4ccccc34)n2CCOC)sc2c1CCCCC2	-	-	-	45	-	-
CC(C)OCC(O)CN1CCN(CCN2C(=O)c3cccc4cccc(c34)C2=O)CC1 (stereo unspecified)	-	-	-	40.6	-	-
N#C/C(=C\c1coc2ccc(O)cc2c1=O)C(=O)Nc1nc2ccccc2s1	64.5	256.5	-	65.1	308.1	81.0
C#CCSc1nnc(-c2ccc([N+](=O)[O-])cc2)o1	-	-	-	51	-	-
COc1ccc(NS(=O)(=O)c2ccc(C(=O)N3CCC(C)CC3)cc2)cc1	-	40	-	-	24	-
CCOC(=O)C1C(=O)C=C(c2ccc(C)cc2)CC1c1ccccc1 (stereo unspecified)	-	-	-	-	-	-
Cc1c(C(=O)O)cccc1-c1ccc(/C=C2/NC(=O)N(c3ccccc3)C2=O)o1	-	-	-	-	-	-
Cc1nc(N=C(N)N)nc2ccccc12	-	-	-	-	-	-
CCOc1cc(C(=O)NCCCn2ccnc2)cc(OCC)c1OCC	-	-	-	-	-	-
O=C(CCCCCN1C(=O)[C@@H]2Cc3ccccc3CN2C1=O)Nc1cccc(F)c1	-	-	-	-	-	-
O=C(Nc1ccc2c(c1)OCCO2)c1cc2ccccc2o1	-	-	-	-	-	-
O=C(Nc1ccc(F)cc1)Nc1cnccn1	-	-	-	-	-	-
O=C1N2CCSC2=NC1(Nc1nccs1)C(F)(F)F (stereo unspecified)	-	-	-	48	-	-
CC1CCC2(CC1)NC(=O)N(CC(=O)N1CCOCC1)C2=O (stereo unspecified)	-	-	-	-	-	-
CCCCN(C(=O)Cc1ccc(S(=O)(=O)N2CCOCC2)s1)c1c(N)n(CCCC)c(=O)[nH]c1=O	-	-	-	-	-	-
CC1(C)C[C@@H](O)CC2(C1)C[C@]1(C)CC(O)[C@H]2C(C)(C)C1 (stereo partly specified)	-	-	-	-	-	-
O=C(COC(=O)/C=C/c1cccs1)Nc1ccc2ccccc2c1	-	-	-	-	-	-
CCc1ccccc1NC(=O)CNC(=O)c1cc(C2CC2)nc2c1cnn2C(C)C	-	-	-	38	-	-
O=S(=O)(c1ccc(C2CCCCC2)cc1)N1CCCC1	52	-	-	-	-	-
CN(C)c1cccc(/C=C(\C#N)c2ccccc2)c1	37.8	-	-	-	-	-
COc1ccc(CCNC(=O)c2cc(-c3cc(C)cc(C)c3O)n[nH]2)cc1OC	-	-	-	-	-	-
O=C(Nc1nc(-c2ccccc2)cs1)c1ccccc1NS(=O)(=O)c1ccc(F)cc1	57	-	-	94	-	64
SMILES	CHO parental Ca	OXTR agonist	OXTR potentiator	OX1R antag-1	V1R ag counter	OX1R antag-2
Cc1c(CNC(=O)C2CCC(=O)N(CCc3ccccc3)C2)cnn1C (stereo unspecified)	-	-	-	-	-	-
CC(Oc1cccc(Cl)c1)C(=O)Nc1ccc(S(=O)(=O)NC2=NCCCCC2)cc1 (stereo unspecified)	-	-	-	-	-	-
O=C1c2cc([N+](=O)[O-])ccc2-c2ncccc21	-	-	-	67	-	-
O=C(C1CCCN(S(=O)(=O)c2cccc3nsnc23)C1)N1CCCCCC1 (stereo unspecified)	-	-	-	-	-	-
Cc1cc(=O)n2nc(N3CCC(C(=O)NCc4ccccc4Cl)CC3)sc2n1	-	-	-	-	-	-
O=C(NCCSc1ncc(-c2ccc(F)cc2)[nH]1)c1ccc2c(c1)OCO2	-	-	-	-	-	-
CCOC(=O)c1c(S(=O)(=O)Nc2ccccc2OCC)c(C)n(C)c1C	-	-	-	-	-	-
CC(C)C[C@H](NC(=O)N1CC(=O)Nc2ccccc21)C(=O)N[C@H](Cc1c[nH]c2ccccc12)C(=O)O	-	-	-	-	-	-
O=C(COc1ccc(C(=O)c2ccccc2)cc1)Nc1cccnc1	52	-	-	-	-	-
COc1ccc(Cc2n[nH]c(=S)n2NC(=O)Nc2ccc(Cl)c(Cl)c2)cc1	52	-	-	58	-	-
O=[N+]([O-])c1ccc(C[n+]2cccc3c4ccccc4ccc32)cc1	-	-	-	49	-	-
CCN(CC)Cc1ccccc1CNC(=O)c1cccc(S(=O)(=O)Nc2ccc3c(c2)OCO3)c1	-	-	-	-	-	-
Cc1nn(-c2ccccc2)c2sc(C(=O)NNC(=O)COc3ccccc3)cc12	-	-	-	49	-	-
CCCCn1c(N)c(N(CC)C(=O)c2cc(CC)c(C)s2)c(=O)[nH]c1=O	-	-	-	-	-	-
O=C(Nc1ccccc1C(F)(F)F)c1cc(-c2cccc(O)c2)on1	51	-	-	-	-	-
Cc1sc2ncnc(NCC(C)(C)N3CCOCC3)c2c1C	-	-	-	82	-	-
CNc1nc(N)c([N+](=O)[O-])c(Nc2ccccc2OC)n1	-	-	-	44	-	-
C=CCn1c(-c2csc(-c3ccc(OC)c(OC)c3)n2)n[nH]c1=S	72.2	-	-	-	-	-
CCn1c(/C=C/c2ccccc2[N+](=O)[O-])nc2ccccc2c1=O	-	-	-	53	-	-
COc1ccc2c(c1)C(=NNc1ccc(C(=O)O)cc1)c1cc(OC)ccc1-2	-	-	-	-	-	-
Cc1n[nH]c(C)c1N1C(=O)c2cccc3cc(Br)cc(c23)C1=O	-	-	-	-	-	-
O=C(O)c1ccc2c3c(cccc13)C(=O)N(c1ccccc1)C2=O	-	-	-	57.5	-	-
O=C(NCc1ccco1)c1sc(=S)n2c1[nH]c(=O)c1ccccc12	-	24	-	50	21	-
COc1ccc(NC(=O)c2oc3ccccc3c2C)c(OC)c1	-	-	-	53	-	-
NS(=O)(=O)c1ccc(CCNC(=O)CN2C(=O)NC(c3ccccc3)(c3ccccc3)C2=O)cc1	-	-	-	-	-	-
